Data as given in publication PMC11341692 (Nature Communications, 2024).

System: NET formation in human peripheral blood neutrophils
Experiment: MPO-ANCA-IC-induced NET formation in primed human peripheral blood neutrophils
Assay type: cell-based
Conditions: for MPO-ANCA-IC-induced NET formation: avacopan 0.1 and 1 µM
Summary of the method: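 Neutrophils isolated with Polymorphprep from the blood of healthy volunteers (n = 3). Cells were pretreated 15 min with an NE inhibitor (0, 50, 500 µM) or a C5aR inhibitor (0, 0.1, 1 µM), then primed with 5 ng/ml TNF-α or 100 ng/ml C5a for 15 min at 37 °C. They were seeded on MPO-ANCA-IC-coated chambers at 5 × 10^5/well for 3–4 h at 37 °C, then PFA-fixed and stained for CD15, Cit-H3 and DAPI. DAPI-positive DNA area per neutrophil was taken from three random images per well.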

Compound | MPO-ANCA-IC-induced NET formation (C5a-primed neutrophils) | MPO-ANCA-IC-induced NET formation (TNF-α-primed neutrophils) | DAPI-positive DNA area per neutrophil (TNF-α + MPO-ANCA-IC, sivelestat 0, 50, and 500 µM) | Neutrophil swelling (fold change) (TNF-α + MPO-ANCA-IC, sivelestat 500 µM)
Cc1ccc(NC(=O)[C@H]2CCCN(C(=O)c3c(C)cccc3F)[C@H]2c2ccc(NC3CCCC3)cc2)cc1C(F)(F)F [Avacopan, avacopan] | suppressed | but not in TNF-α-primed neutrophils | – | –
CC(C)(C)C(=O)Oc1ccc(S(=O)(=O)Nc2ccccc2C(=O)NCC(=O)O)cc1 [Sivelestat] | – | – | reduced by sivelestat dose-dependently and significantly | significantly suppressed
